Assay results published in ChEMBL document CHEMBL1121742, “Synthesis and antibacterial activity of some ester, amides, and hydrazides of 3-carboxyrifamycin S. Relationship between structure and activity of ansamycins” (1981).
≈ marks a conversion by molar mass, not a printed value.

Legend:
Escherichia coli [1] = assay: Minimum inhibitory concentration of compound tested for antibacterial activity against Escherichia coli ML/35; 25-50; type: functional
Summary of the method: (§1)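 MIC by serial dilution in liquid medium in test tubes. Medium was brain-heart infusion and the inoculum was 10⁶ cells/mL. Tubes were incubated at 35 °C for 24 h. MIC was taken as the lowest antibiotic concentration preventing visible growth.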

Staphylococcus aureus = assay: Minimum inhibitory concentration of compound tested for antibacterial activity against Staphylococcus aureus 209 P(FDA); type: functional; summary of the method: as §1
Salmonella paratyphi = assay: Minimum inhibitory concentration of compound tested for antibacterial activity against Salmonella paratyphi BO 248 K(Sclavo); type: functional, Salmonella enterica subsp. enterica serovar Paratyphi A; settings: Salmonella enterica
Klebsiella pneumoniae [2] = assay: Minimum inhibitory concentration of compound tested for antibacterial activity against Klebsiella pneumoniae ottaviani; 25-50; type: functional; summary of the method: as §1
Escherichia coli [3] = assay: Minimum inhibitory concentration of compound tested for antibacterial activity against Escherichia coli ML/35; type: functional; summary of the method: as §1
Klebsiella pneumoniae [4] = assay: Minimum inhibitory concentration of compound tested for antibacterial activity against Klebsiella pneumoniae ottaviani; type: functional; summary of the method: as §1

In the case of `COC(=O)C1=C2NC(=O)/C(C)=C\C=C\C(C)C(O)C(C)C(O)C(C)C(OC(C)=O)C(C)C(OC)/C=C/OC3(C)Oc4c(C)c(O)c(c(c4C3=O)C1=O)C2=O` (stereo unspecified), the MIC (Escherichia coli [1]) is reported as 25 µg/mL (≈ 33.2 µM), the MIC (Staphylococcus aureus) is reported as 0.05 µg/mL (≈ 0.0663 µM) and the MIC (Salmonella paratyphi) is reported as ~50 µg/mL (≈ 66.3 µM). It also gave an MIC (Klebsiella pneumoniae [2]) of 25 µg/mL (≈ 33.2 µM).
Compound `CO[C@H]1/C=C/O[C@@]2(C)Oc3c(C)c(O)c4c(O)c(c(/C=N/N5CCN(C)CC5)c(O)c4c3C2=O)NC(=O)/C(C)=C\C=C\[C@H](C)[C@H](O)[C@@H](C)[C@@H](O)[C@@H](C)[C@H](OC(C)=O)[C@@H]1C` [RIFAMPIN] has an MIC (Escherichia coli [3]) of 6 µg/mL (≈ 7.29 µM), an MIC (Staphylococcus aureus) of ~0.025 µg/mL (≈ 0.0304 µM) and an MIC (Salmonella paratyphi) of 12 µg/mL (≈ 14.6 µM). The MIC (Klebsiella pneumoniae [4]) was 25 µg/mL (≈ 30.4 µM).
With `COC1/C=C/OC2(C)Oc3c(C)c(O)c4c(c3C2=O)C(=O)C(C(=O)NN(C)C)=C(NC(=O)/C(C)=C\C=C\C(C)C(O)C(C)C(O)C(C)C(OC(C)=O)C1C)C4=O` (stereo unspecified) the MIC (Escherichia coli [3]) was > 50 µg/mL, the MIC (Staphylococcus aureus) was < 0.005 µg/mL and the MIC (Salmonella paratyphi) was > 50 µg/mL. For the same compound, the MIC (Klebsiella pneumoniae [4]) was > 50 µg/mL.
With `CO[C@H]1/C=C/O[C@@]2(C)Oc3c(C)c(O)c4c(O)c(cc(O)c4c3C2=O)NC(=O)/C(C)=C\C=C\[C@H](C)[C@H](O)[C@@H](C)[C@@H](O)[C@@H](C)[C@H](OC(C)=O)[C@@H]1C` [RIFAMYCIN] the MIC (Escherichia coli [3]) was 100 µg/mL (≈ 143 µM), the MIC (Staphylococcus aureus) was < 0.005 µg/mL and the MIC (Salmonella paratyphi) was 100 µg/mL (≈ 143 µM). It also gave an MIC (Klebsiella pneumoniae [4]) of 100 µg/mL (≈ 143 µM).
With `COC1/C=C/OC2(C)Oc3c(C)c(O)c4c(c3C2=O)C(=O)C(C(=O)N(C)N2CCCCC2)=C(NC(=O)/C(C)=C\C=C\C(C)C(O)C(C)C(O)C(C)C(OC(C)=O)C1C)C4=O` (stereo unspecified) the MIC (Escherichia coli [3]) was > 50 µg/mL, the MIC (Staphylococcus aureus) was ~0.03 µg/mL (≈ 0.0359 µM) and the MIC (Salmonella paratyphi) was > 50 µg/mL. The MIC (Klebsiella pneumoniae [4]) was > 50 µg/mL.
In the case of `COC1/C=C/OC2(C)Oc3c(C)c(O)c4c(c3C2=O)C(=O)C(C(=O)N(C)C)=C(NC(=O)/C(C)=C\C=C\C(C)C(O)C(C)C(O)C(C)C(OC(C)=O)C1C)C4=O` (stereo unspecified), the MIC (Escherichia coli [3]) is reported as > 50 µg/mL, the MIC (Staphylococcus aureus) is reported as 0.025 µg/mL (≈ 0.0326 µM) and the MIC (Salmonella paratyphi) is reported as > 50 µg/mL. The MIC (Klebsiella pneumoniae [4]) was > 50 µg/mL.
`COC1/C=C/OC2(C)Oc3c(C)c(O)c4c(c3C2=O)C(=O)C(C(=O)Nc2ccc(Br)cc2)=C(NC(=O)/C(C)=C\C=C\C(C)C(O)C(C)C(O)C(C)C(OC(C)=O)C1C)C4=O` (stereo unspecified) was tested, and the MIC (Escherichia coli [3]) was > 50 µg/mL, the MIC (Staphylococcus aureus) was 0.1 µg/mL (≈ 0.112 µM) and the MIC (Salmonella paratyphi) was > 50 µg/mL. The MIC (Klebsiella pneumoniae [4]) was > 50 µg/mL.
For `COC1/C=C/OC2(C)Oc3c(C)c(O)c4c(c3C2=O)C(=O)C(C(=O)OCC(O)CO)=C(NC(=O)/C(C)=C\C=C\C(C)C(O)C(C)C(O)C(C)C(OC(C)=O)C1C)C4=O` (stereo unspecified), the MIC (Escherichia coli [3]) was > 50 µg/mL, the MIC (Staphylococcus aureus) was ~0.5 µg/mL (≈ 0.614 µM) and the MIC (Salmonella paratyphi) was > 50 µg/mL. For the same compound, the MIC (Klebsiella pneumoniae [4]) was > 50 µg/mL.
For `COC1/C=C/OC2(C)Oc3c(C)c(O)c4c(c3C2=O)C(=O)C(C(=O)N2CCN(C)CC2)=C(NC(=O)/C(C)=C\C=C\C(C)C(O)C(C)C(O)C(C)C(OC(C)=O)C1C)C4=O` (stereo unspecified), the MIC (Escherichia coli [3]) was > 50 µg/mL, the MIC (Staphylococcus aureus) was 0.1 µg/mL (≈ 0.122 µM) and the MIC (Salmonella paratyphi) was > 50 µg/mL. The MIC (Klebsiella pneumoniae [4]) was > 50 µg/mL.
